Laboratory results taken from ChEMBL document CHEMBL4382248, “Optimization of a 1,3,4-oxadiazole series for inhibition of Ca2+/calmodulin-stimulated activity of adenylyl cyclases 1 and 8 for the treatment of chronic pain” (Eur J Med Chem, 2019).
The source made the active and inactive calls. The rule behind the calls is not given here.

Tests used:
HEK293 = test: (§1) Cytotoxicity against HEK293 cells expressing human AC1 at 30 uM preincubated for 30 mins followed by A23187 stimulation and measured after 1 hr by CellTiter-Glo luminescent cell viability assay relative to control; assay type: cell-based; settings: hek293, 1 h, 30 µM
Procedure, shortened: (§2)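 Cytotoxicity in HEK lines stably expressing AC1 or AC8: single 30 µM dose, 90 min incubation. Viability was read by luminescent ATP reporter as % of DMSO-treated (100%) and Triton-X-treated (0%) controls.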

Homo sapiens = organism: Homo sapiens; test: Selectivity ratio of IC50 for human AC8 expressed in HEK293 cells to IC50 for human AC1 expressed in HEK293 cells; assay type: cell-based
Adenylate cyclase type 1 [1] = molecular target: T1, Adenylate cyclase type 1 (Homo sapiens, UniProt Q08828); test: Inhibition of human AC1 expressed in HEK293 AC3/AC6 deficit cells assessed as decrease in forskolin-stimulated cAMP accumulation preincubated for 30 mins followed by forskolin stimulation and measured after 1 hr by fluorescence assay; assay type: cell-based
Procedure, shortened: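 HEK cells lacking AC3/AC6 were transiently transfected with AC1. Cells were incubated with test compounds in the presence of forskolin at 3, 10 or 30 µM, and cAMP accumulation was measured.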
Target sequence in this assay (Q08828 whole entry, looked up): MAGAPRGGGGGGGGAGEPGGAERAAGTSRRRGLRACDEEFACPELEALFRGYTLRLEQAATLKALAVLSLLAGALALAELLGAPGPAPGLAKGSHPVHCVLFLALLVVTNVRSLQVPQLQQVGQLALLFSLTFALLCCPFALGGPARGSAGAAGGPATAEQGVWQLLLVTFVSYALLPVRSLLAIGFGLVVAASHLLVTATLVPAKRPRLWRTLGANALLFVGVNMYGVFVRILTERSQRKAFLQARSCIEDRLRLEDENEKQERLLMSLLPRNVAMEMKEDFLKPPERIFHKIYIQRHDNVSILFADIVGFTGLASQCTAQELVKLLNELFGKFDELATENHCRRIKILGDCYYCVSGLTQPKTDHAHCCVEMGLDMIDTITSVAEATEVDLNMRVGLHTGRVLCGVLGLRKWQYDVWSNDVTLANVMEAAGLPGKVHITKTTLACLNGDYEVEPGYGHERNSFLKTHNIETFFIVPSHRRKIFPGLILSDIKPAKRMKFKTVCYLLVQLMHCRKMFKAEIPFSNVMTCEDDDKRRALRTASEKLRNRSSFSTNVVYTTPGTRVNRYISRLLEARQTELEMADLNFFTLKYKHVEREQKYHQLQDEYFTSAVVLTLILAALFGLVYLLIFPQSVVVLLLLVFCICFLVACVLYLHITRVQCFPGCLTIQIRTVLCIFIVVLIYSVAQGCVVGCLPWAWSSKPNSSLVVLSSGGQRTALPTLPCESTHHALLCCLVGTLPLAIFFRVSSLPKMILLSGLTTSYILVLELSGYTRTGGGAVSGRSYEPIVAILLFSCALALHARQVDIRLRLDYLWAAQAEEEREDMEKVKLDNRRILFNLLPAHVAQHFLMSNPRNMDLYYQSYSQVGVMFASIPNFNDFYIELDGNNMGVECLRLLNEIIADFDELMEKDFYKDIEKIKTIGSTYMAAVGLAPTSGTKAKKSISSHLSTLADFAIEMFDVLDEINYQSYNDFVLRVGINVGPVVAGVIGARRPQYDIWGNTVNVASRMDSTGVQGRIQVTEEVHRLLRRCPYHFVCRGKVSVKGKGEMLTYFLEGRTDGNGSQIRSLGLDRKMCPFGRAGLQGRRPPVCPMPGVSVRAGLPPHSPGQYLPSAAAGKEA

[2] = as §1; assay type: cell-based; settings: HEK293 cells expressing human AC1, read-out: Activity; procedure, shortened: as §2
[3] = molecular target: Adenylate cyclase type 2 (Homo sapiens) (UniProt Q08462); test: Inhibition of human AC2 expressed in HEK293 cells assessed as PMA-stimulated cAMP accumulation at 30 uM preincubated for 30 mins followed by PMA stimulation and measured after 1 hr by fluorescence assay relative to control; assay type: cell-based; design: scale not given: the % may be the effect or the level left
Adenylate cyclase type 2 (Homo sapiens), sequence (Q08462 whole entry): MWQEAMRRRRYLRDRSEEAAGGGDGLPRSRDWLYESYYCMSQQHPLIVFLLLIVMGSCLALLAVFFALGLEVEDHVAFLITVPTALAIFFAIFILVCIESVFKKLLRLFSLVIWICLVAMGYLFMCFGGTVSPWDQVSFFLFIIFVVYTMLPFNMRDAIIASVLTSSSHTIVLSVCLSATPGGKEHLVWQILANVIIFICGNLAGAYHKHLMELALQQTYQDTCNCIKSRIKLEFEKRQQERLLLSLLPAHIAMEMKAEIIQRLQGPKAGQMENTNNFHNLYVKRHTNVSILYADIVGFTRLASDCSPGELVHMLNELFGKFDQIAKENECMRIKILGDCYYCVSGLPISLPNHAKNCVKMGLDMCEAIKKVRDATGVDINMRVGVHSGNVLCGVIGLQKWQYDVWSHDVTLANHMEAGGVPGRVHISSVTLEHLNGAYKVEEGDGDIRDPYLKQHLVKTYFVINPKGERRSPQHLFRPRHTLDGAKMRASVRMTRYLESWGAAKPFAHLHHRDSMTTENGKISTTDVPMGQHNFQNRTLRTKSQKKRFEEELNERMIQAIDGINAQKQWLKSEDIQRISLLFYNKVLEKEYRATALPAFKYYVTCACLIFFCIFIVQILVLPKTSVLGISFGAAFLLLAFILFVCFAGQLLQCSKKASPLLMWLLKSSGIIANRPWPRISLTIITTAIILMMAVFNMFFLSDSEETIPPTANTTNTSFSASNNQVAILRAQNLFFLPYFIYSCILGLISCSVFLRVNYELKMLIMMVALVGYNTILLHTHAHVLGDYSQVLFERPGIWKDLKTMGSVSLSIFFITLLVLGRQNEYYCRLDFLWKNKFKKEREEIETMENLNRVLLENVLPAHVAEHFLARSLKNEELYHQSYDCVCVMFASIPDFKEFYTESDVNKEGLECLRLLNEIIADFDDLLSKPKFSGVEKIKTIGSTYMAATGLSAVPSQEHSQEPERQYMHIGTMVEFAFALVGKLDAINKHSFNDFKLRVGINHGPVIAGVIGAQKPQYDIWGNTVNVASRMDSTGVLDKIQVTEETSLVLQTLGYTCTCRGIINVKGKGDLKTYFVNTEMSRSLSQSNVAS
Procedure, shortened: (§3)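 Group 2 AC2 (PKC-stimulated) or group 3 AC (forskolin-stimulated) cells were exposed to a single 30 µM dose (n = 3). cAMP activity was normalized to DMSO controls set as 100%.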

[4] = molecular target: Adenylate cyclase type 5 (Homo sapiens) (UniProt O95622); test: Inhibition of human AC5 expressed in HEK293 cells assessed as forskolin-stimulated cAMP accumulation at 30 uM preincubated for 30 mins followed by forskolin stimulation and measured after 1 hr by fluorescence assay relative to control; assay type: cell-based; design: scale not given: the % may be the effect or the level left; procedure, shortened: as §3
Adenylate cyclase type 5 (Homo sapiens), sequence (O95622 whole entry, looked up): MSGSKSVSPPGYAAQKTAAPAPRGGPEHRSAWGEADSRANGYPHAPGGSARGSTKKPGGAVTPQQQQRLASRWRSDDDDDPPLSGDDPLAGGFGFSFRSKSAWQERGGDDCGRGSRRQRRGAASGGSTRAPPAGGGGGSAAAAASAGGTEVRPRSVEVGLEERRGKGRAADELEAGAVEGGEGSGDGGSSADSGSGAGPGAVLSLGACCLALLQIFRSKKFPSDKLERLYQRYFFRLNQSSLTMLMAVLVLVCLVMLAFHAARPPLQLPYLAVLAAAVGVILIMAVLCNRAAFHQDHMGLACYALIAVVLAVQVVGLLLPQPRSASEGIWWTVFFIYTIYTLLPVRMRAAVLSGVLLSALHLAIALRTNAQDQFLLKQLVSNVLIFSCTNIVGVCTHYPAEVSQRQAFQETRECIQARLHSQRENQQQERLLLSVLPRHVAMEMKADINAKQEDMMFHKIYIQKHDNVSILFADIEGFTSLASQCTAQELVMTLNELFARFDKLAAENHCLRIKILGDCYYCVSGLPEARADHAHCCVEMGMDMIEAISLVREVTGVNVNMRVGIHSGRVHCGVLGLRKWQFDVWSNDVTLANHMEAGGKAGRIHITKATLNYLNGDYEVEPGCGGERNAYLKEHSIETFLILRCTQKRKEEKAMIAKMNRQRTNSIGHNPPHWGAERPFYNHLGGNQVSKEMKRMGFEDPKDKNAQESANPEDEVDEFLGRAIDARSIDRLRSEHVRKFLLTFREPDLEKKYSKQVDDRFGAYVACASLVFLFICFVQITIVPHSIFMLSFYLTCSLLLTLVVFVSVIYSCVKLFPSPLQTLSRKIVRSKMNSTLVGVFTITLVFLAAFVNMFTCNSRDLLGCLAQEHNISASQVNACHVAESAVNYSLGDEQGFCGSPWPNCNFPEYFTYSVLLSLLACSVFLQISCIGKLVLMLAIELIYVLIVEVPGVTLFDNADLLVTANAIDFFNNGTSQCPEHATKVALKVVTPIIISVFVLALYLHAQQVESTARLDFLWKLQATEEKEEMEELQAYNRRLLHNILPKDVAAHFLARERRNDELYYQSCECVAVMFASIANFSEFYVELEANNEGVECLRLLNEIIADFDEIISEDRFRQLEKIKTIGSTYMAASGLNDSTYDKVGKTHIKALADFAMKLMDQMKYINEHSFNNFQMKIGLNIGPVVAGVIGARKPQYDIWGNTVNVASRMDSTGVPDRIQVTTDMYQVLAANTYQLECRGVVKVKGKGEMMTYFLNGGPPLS

Adenylate cyclase type 1 [5] = molecular target: T1, Adenylate cyclase type 1; test: Inhibition of AC1 (unknown origin) expressed in HEK cells assessed as decrease in A23187-stimulated cAMP accumulation preincubated for 30 mins followed by A23187 stimulation and measured after 1 hr; assay type: cell-based
Procedure, shortened: (§4)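 HEK cells stably expressing AC1 or AC8; Ca2+/calmodulin-stimulated cAMP accumulation measured. Dose-response curves began at 30 µM. […] Values are the mean and SEM of three independent experiments.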
Target sequence in this assay (Q08828 whole entry): as the sequence (Q08828 whole entry, looked up) above

Adenylate cyclase type 1 [6] = molecular target: T1, Adenylate cyclase type 1; test: Inhibition of human AC1 expressed in HEK293 cells assessed as decrease in A23187-stimulated cAMP accumulation at 30 uM preincubated for 30 mins followed by A23187 stimulation and measured after 1 hr by fluorescence assay relative to control; assay type: cell-based; procedure, shortened: as §4
Target sequence in this assay (Q08828 whole entry, looked up): as above

Adenylate cyclase type 8 = Adenylate cyclase type 8 (Homo sapiens, UniProt P40145); test: Inhibition of human AC8 expressed in HEK293 cells assessed as decrease in A23187-stimulated cAMP accumulation at 30 uM preincubated for 30 mins followed by A23187 stimulation and measured after 1 hr by fluorescence assay relative to control; assay type: cell-based; procedure, shortened: as §4
Adenylate cyclase type 8, sequence (P40145 whole entry): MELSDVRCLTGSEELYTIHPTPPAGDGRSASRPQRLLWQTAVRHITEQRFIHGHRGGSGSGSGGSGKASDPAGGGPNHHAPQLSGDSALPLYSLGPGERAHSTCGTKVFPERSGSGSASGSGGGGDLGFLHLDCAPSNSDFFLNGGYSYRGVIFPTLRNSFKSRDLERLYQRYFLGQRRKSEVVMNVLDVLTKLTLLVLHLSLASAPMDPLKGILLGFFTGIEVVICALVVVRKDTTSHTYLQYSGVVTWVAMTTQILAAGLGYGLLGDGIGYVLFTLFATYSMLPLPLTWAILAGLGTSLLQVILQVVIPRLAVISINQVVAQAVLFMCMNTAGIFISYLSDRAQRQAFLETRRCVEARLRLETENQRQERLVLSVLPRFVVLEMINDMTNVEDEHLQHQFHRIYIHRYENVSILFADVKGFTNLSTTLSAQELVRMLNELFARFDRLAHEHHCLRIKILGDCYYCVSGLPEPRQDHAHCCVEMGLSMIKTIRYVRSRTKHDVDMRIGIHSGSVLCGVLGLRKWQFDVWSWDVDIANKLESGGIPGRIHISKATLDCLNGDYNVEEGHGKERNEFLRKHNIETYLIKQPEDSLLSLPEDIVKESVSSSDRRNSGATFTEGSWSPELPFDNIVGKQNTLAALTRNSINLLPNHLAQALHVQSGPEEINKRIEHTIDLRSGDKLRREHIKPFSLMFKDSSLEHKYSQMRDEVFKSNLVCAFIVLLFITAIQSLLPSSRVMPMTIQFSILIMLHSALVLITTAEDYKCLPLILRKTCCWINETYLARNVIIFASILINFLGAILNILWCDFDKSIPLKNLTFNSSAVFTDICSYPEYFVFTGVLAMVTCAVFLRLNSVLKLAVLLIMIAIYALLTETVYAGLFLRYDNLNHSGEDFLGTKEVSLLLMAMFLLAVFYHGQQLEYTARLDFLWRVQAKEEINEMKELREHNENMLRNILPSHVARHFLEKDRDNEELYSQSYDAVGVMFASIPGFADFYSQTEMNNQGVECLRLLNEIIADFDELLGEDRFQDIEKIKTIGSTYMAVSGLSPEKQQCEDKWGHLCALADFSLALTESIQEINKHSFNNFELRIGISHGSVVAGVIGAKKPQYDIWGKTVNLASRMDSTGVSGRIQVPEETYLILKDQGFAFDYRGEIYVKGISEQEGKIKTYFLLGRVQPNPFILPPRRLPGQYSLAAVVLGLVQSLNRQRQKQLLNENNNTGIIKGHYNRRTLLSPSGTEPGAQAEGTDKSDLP

Adenylate cyclase type 1 [7] = molecular target: T1, Adenylate cyclase type 1; test: Inhibition of human AC1 expressed in HEK293 cells assessed as decrease in A23187-stimulated cAMP accumulation preincubated for 30 mins followed by A23187 stimulation and measured after 1 hr by fluorescence assay; assay type: cell-based; procedure, shortened: as §4
Target sequence in this assay (Q08828 whole entry): as the sequence (Q08828 whole entry, looked up) above

Mus musculus [8] = test: Analgesic activity in C57BL/6 mouse model of CFA-induced inflammatory pain model assessed as reduction in mechanical sensitivity in ipsilateral paw at 5 mg/kg, ip measured after 1 day post dose by von Frey filament test based modified up-and-down technique; assay type: functional, organism-based
Mus musculus [9] = test: Analgesic activity in C57BL/6 mouse model of CFA-induced inflammatory pain model assessed as reduction in mechanical sensitivity in ipsilateral paw at 5 mg/kg, ip measured after 30 mins post dose by von Frey filament test based modified up-and-down technique; assay type: functional, organism-based
Procedure, shortened: (§5)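 Male C57BL/6 mice (n=7) received CFA in the ipsilateral hind paw. On day 2, after baseline hypersensitivity was measured, they were given vehicle or 5 mg/kg i.p. Mechanical sensitivity of ipsilateral and contralateral paws was recorded 30 min after injection. Analysis used two-way repeated-measures ANOVA with Bonferroni test.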

Mus musculus [10] = test: Effect on mechanical sensitivity in contralateral pa in C57BL/6 mouse model of CFA-induced inflammatory pain model at 5 mg/kg, ip measured after 30 mins post dose by von Frey filament test based modified up-and-down technique; assay type: ADME, organism-based; settings: in vivo, 0.5 h; procedure, shortened: as §5

O=C(Nc1nnc(-c2ccc(F)cc2)o1)c1cccc(-c2ccccc2)c1
Activity (HEK293): 71%
Ratio IC50 (Homo sapiens): 3

Nc1ncnc2c1NCN2C1CCCO1 (stereo unspecified)
inhibition (Adenylate cyclase type 1 [1]): Dose-dependent effect

O=C(Nc1nnc(-c2ccc3c(c2)CCCC3)o1)c1cccc(C(F)(F)F)c1
inhibition (Adenylate cyclase type 1 [1]): Dose-dependent effect
viability at 1 h, 30 µM [2]: 107 to 125%
Activity [3]: 449%
Activity [4]: 189%
Ratio IC50 (Homo sapiens): 4.9 to 9

O=c1cc(C(Cl)(Cl)Cl)oc2ccc(Cl)cc12
IC50 (Adenylate cyclase type 1 [5]): 2.3 µM

O=C(Nc1nnc(-c2ccco2)o1)c1ccccc1
Activity (HEK293): 73%
inhibition (Adenylate cyclase type 1 [6]): 20%
inhibition (Adenylate cyclase type 8): 28%

O=C(Nc1nnc(-c2ccccc2)o1)c1cccc(C(F)(F)F)c1
Activity (HEK293): 78%
inhibition (Adenylate cyclase type 8): 23%
Ratio IC50 (Homo sapiens): > 2.3
IC50 (Adenylate cyclase type 1 [7]): 13 µM

Cc1cc(C(=O)Nc2nnc(-c3ccc(F)cc3)o2)cc(C(F)(F)F)c1
Activity (Mus musculus [8]): inactive
viability at 1 h, 30 µM [2]: 102%
Activity (Mus musculus [9]): Active
Ratio IC50 (Homo sapiens): 2.9
Activity (Mus musculus [10]): Non-Toxic
